Measured values gathered from unrelated publications.
Converted amounts (≈) assume the structure as drawn.
Organism: Staphylococcus epidermidis
Effect on: microbial growth

Structure (SMILES)	assay	test system	setting	quantity	value
CC[C@H]1OC(=O)[C@H](C)[C@@H](O[C@H]2C[C@@](C)(OC)[C@@H](O)[C@H](C)O2)[C@H](C)[C@@H](O[C@@H]2O[C@H](C)C[C@H](N(C)C)[C@H]2O)[C@](C)(O)C[C@@H](C)/C(=N\OCOCCOC)[C@H](C)[C@@H](O)[C@]1(C)O		MRSE	clinical isolate	MIC90	> 128 µg/mL
Cc1ccc2[nH]nc(-c3nnc(Nc4ccc(C)c(C)c4)s3)c2c1		ATCC12228		MIC	172 µg/mL (≈ 512 µM)
CN[C@H](CC(C)C)C(=O)N[C@H]1C(=O)N[C@@H](CC(N)=O)C(=O)N[C@H]2C(=O)N[C@H]3C(=O)N[C@H](C(=O)N[C@H](C(=O)O)c4cc(O)cc(O)c4-c4cc3ccc4O)[C@H](O)c3ccc(c(Cl)c3)Oc3cc2cc(c3O[C@@H]2O[C@H](CO)[C@@H](O)[C@H](O)[C@H]2O[C@H]2C[C@](C)(N)[C@H](O)[C@H](C)O2)Oc2ccc(cc2Cl)[C@H]1O			clinical isolate	MIC	0.78 µg/mL (≈ 0.538 µM)
Cc1ccc2[nH]nc(-c3nnc(Nc4ccc(F)cc4Cl)s3)c2c1		ATCC12228		MIC	118 µg/mL (≈ 328 µM)
CN[C@H](CC(C)C)C(=O)N[C@H]1C(=O)N[C@@H](CC(N)=O)C(=O)N[C@H]2C(=O)N[C@H]3C(=O)N[C@H](C(=O)N[C@H](C(=O)O)c4cc(O)cc(O)c4-c4cc3ccc4O)[C@H](O)c3ccc(c(Cl)c3)Oc3cc2cc(c3O[C@@H]2O[C@H](CO)[C@@H](O)[C@H](O)[C@H]2O[C@H]2C[C@](C)(N)[C@H](O)[C@H](C)O2)Oc2ccc(cc2Cl)[C@H]1O	broth dilution		clinical isolate	MIC50	1 µg/mL
Cc1ccc2[nH]nc(-c3nnc(Nc4ccc(Cl)c(Cl)c4)s3)c2c1		ATCC12228		MIC	187 µg/mL (≈ 498 µM)
Cc1c2c(nn1C)CSCc1cc(n(C)n1)CSc1cc(c3ccccc3c1)OCCCc1c(C(=O)O)n(C)c3c-2c(Cl)ccc13	broth dilution		clinical isolate	MIC50	12.5 µM
CCn1cc(C(=O)O)c(=O)c2cc(F)c(N3CCNCC3)cc21			clinical isolate	MIC	0.2 µg/mL (≈ 0.626 µM)
C=C[C@]1(C)C[C@@H](OC(=O)CS[C@@H]2C[C@H]3CC[C@@H](C2)N3C)[C@]2(C)[C@H](C)CC[C@]3(CCC(=O)[C@H]32)[C@@H](C)[C@@H]1O			clinical isolate	MIC90	0.0625 µg/mL (≈ 0.121 µM)
CNC(C)C1CCC(N)C(OC2C(N)CC(N)C(OC3OCC(C)(O)C(NC)C3O)C2O)O1 (stereo not shown)	broth dilution			MIC	1 µg/mL (≈ 2.09 µM)
